In PubChem BioAssay:
Values without a mark were called inactive. Inconclusive results are not listed. Calls of active or inactive are those of the source.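 How the source made its calls, unless noted: active means RAM network inhibition above 8.4% in each of two replicates, 3 SD over the compound average; inconclusive means above 8.4% inhibition in only one replicate; inactive means 8.4% inhibition or less in each replicate.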

Experiments:
[1] = OD615 S. cerevisiae growth inhibition, permissive medium, pilot counter-assay, permissive growth control for S. cerevisiae lifespan shortening project (AID 705;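 active means growth inhibition above 25% in both replicates, a cutoff set 3 SD above the mean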); settings: OD615, 24 h, at 10 µM, active compounds read high
How it was run: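 System: S. cerevisiae with engineered DeaD lifespan system / Measured by: absorbance (optical density) at 615 nm / Read-out: reduction in yeast growth (OD615) / Times: 4 h cell pre-growth, 24 h exposure at 30 °C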

[2] = Restrictive medium S. cerevisiae growth inhibition, OD615, pilot screen of yeast lifespan reduction project, restrictive growth control (AID 706;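 active means growth inhibition above a set limit, 3 SD over mean compound inhibition, in both replicates, cut at about 43% in these data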;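 further: modified DeaD lifespan yeast strain shifted to restrictive glucose medium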); settings: OD615, 48 h, at 10 µM, active compounds read high
How it was run: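 System: Engineered S. cerevisiae DeaD strain | Buffer or medium: Glucose-based CSMM-D restrictive medium | Schedule: 4 h pre-incubation, 48 h exposure at 30 °C | Technique: Optical density at 615 nm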

[3] = viability gain of MRP-1-high H69AR cells under doxorubicin, pilot screen, MRP-1 activator project, CellTiter-Glo, duplicate (AID 807;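 active means viability increase at or above a cutoff of the median across tested compounds plus 3 SD, cut at about 8.5% in these data, passing the limit was not always enough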;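 further: compound pretreatment 18-22 h then 72 h combined with doxorubicin; 0% = doxorubicin alone and 100% = vehicle without doxorubicin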); settings: H69AR viability with doxorubicin, CellTiter-Glo luminescence; at 10 µM; active compounds read high
[4] = growth suppression of beta-catenin knockout HCT116, pilot screen, human colon tumor cells (AID 823;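 active means cell viability at or below a set limit in both duplicate runs, the limit being the all-compound median minus 4 SD, cut at about 23% in these data, passing the limit was not always enough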;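 further: 0% = wells killed by 20 µM Hyamine and 100% = untreated DMSO cell wells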); settings: CellTiter-Glo, 60 h, at 10 µM, active compounds read low
[5] = growth suppression of PTEN-deleted HCT116, pilot screen, cell-based, HCT116 clonal line, CellTiter-Glo (AID 824;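 active means viability at or below 27.92% in each of two runs, the all-compound median minus 4 SD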;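 further: 0% = 20 µM Hyamine control and 100% = vehicle cell control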); settings: 60 h, at 10 µM, active compounds read low
[6] = inhibitors of the yeast RAM network, pilot screen, dse1pr::URA3 reporter, 5-FOA selection (AID 869;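 active means inhibition over a set limit, the all-compound mean plus 3 SD, in both replicate runs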;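 further: 0% = DMSO wells with no growth and 100% = 10 µM 1-NA-PP1 with full growth; RAM network block rescues cells from 5-FOA so hits raise OD615 growth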); settings: S. cerevisiae dse1pr::URA3 5-FOA growth, OD615, 2 d; at 10 µM; active compounds read high; strain carries analog-sensitive mutant Cbk1 kinase
[7] = RAM signaling pathway blockade in yeast – S. cerevisiae, Pdr1DBD-CYC8 efflux-inhibited sensitized strain, primary screen (AID 1298);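 further: 0% = DMSO untreated cells without growth and 100% = 10 µM 1-NA-PP1 full growth; higher means more yeast growth rescued from 5-FOA killing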; settings: S. cerevisiae cbk1-as DSE1-URA3 strain, 5-FOA growth OD615, 2 d; at 50 µM; active compounds read high

Structure (SMILES) | growth inhibition [1] [%] | growth inhibition [2] [%] | viability increase [3] [%] | viability [4] | viability [5] | inhibition [6] [%] | RAM network inhibition [7] [%]
C=C(C)Cc1c(C)nc(-c2ccccc2)[nH]c1=O | -14 | -14.1 | 0.87 | 99.7% | 98.5% | 1.76 | 1.46
CC1(C)C(=O)OC(C(=O)c2ccccc2)C(C)(C)C1=O (configuration not stated) | -7.95 | -6.81 | 0.07 | 105% | 94.8% | 0.83 | 2.22
Cc1ccccc1NC(=O)CCn1c(=O)oc2ccccc21 | -3.42 | -26.5 | -1.87 | 101% | 91.3% | 1.54 | 3.96
O=C1N2CN(C(c3ccccc3)c3ccccc3)CN=C2SC1(CO)CO | -9.07 | -4.68 | -2.69 | 62.9% | 74.8% | 1.88 | 1.39
Cc1cc(C)n(-c2nncc(-c3ccccc3)n2)n1 | 14 | 34.6 | -2.22 | 98.9% | 95.6% | 1.86 | 0.92
Cc1cc(NC(=O)c2ccccc2)sc1C | -5.22 | 3.02 | -3.69 | 70.7% | 70% | -1.59 | -1.89
O=C(C1CCC(CNc2c(N3CCOCC3)c(=O)c2=O)CC1)N1CCN(c2ccccc2)CC1 (configuration not stated) | -0.4 | -8.31 | -1.19 | 95.8% | 83.7% | 2.86 | 1.31
O=C(CNC(=O)c1ccccc1F)NC1CC1 | -8.56 | -2.84 | -2.87 | 99.3% | 96.4% | 0.76 | 6.17
O=c1nc(-c2ccccc2)cn[nH]1 | -4.61 | -4.27 | -0.11 | 101% | 105% | 1.29 | 2.6
Cc1cc(C)nc(-n2nc(C)cc2NC(=O)CN2CCC(C)CC2)n1 | -0.83 | 21.6 | -5.27 | 75.3% | 85.5% | 1.01 | 2.91
Cc1ccc(Cn2c(CN3CC(C)OC(C)C3)nc3c2c(=O)n(C)c(=O)n3C)cc1 (configuration not stated) | -5.45 | -10.8 | -1.28 | 96.1% | 95.1% | 2.09 | 1.95
O=c1[nH]cnc2c1sc(=S)n2-c1ccccc1 | 10.2 | 29.8 | -0.17 | 101% | 97.1% | 1.87 | 8.71
COc1ccccc1CNc1ncnc2c1cnn2-c1ccccc1 | -13.5 | -7.05 | -4.76 | 74.2% | 79% | 0.575 | 0.57
COC(=O)C1=CN(C(C)C)C=C(C(=O)OC)C1c1cccc(OC)c1 | -3.31 | -9.06 | -4.15 | 73.8% | 63.2% | 0.405 | 5.46
COc1ccc(CN=CC2=C(O)CNC2=O)cc1OC | -12 | -8.51 | -0.57 | 99.8% | 103% | 1.47 | 5.81
CCCCN(CC)CCNc1c(NC2CCN(C(=O)OCC)CC2)c(=O)c1=O | 2.35 | 5.98 | -0.12 | 100% | 95% | 0.09 | 3.37
O=C(c1ccc2nc(N3CCOCC3)sc2c1)N1CCN(C(=O)c2ccco2)CC1 | -4.29 | 2.97 | -1.45 | 105% | 95.8% | 0.86 | 3.05
Cc1ccc2[nH]c(=O)c(-c3noc(C(C)C)n3)cc2c1 | -11.9 | -1.75 | -2.88 | 114% | 96.5% | 0.48 | 5.62

Structure (SMILES) | growth inhibition [1] [%] | growth inhibition [2] [%] | viability increase [3] [%] | viability [4] | viability [5] | inhibition [6] [%] | RAM network inhibition [7] [%]
CCCc1ccc2c(N)c(C#N)sc2n1 | -9.88 | 2.12 | 0.61 | 111% | 104% | 0.235 | -0.37
CCNc1nc2c(c(=O)[nH]c(=O)n2C)n1Cc1ccc(F)cc1 | -8.34 | -8.31 | -3.05 | 99% | 85.2% | 0.035 | 4.88
O=C(Cn1ncc2c(=O)oc3ccccc3c21)N(Cc1ccco1)C1CCCCC1 | -4.29 | -1.01 | -4.59 | 92.5% | 94.6% | 2.71 | 5.12
CCN(CC)CC(=O)n1c2c(c3ccccc31)CCCC2 | 4.59 | -2.73 | -1.1 | 94.5% | 99.5% | 0.57 | 0.67
CNC(=O)c1c(N)sc2c1CCCCC2 | -2.01 | 8.19 | -3.12 | 88.8% | 88.1% | 1.19 | 4.13
O=C(O)COc1ccc(Br)cc1/C=N/O | 5.41 | 3.78 | -2.11 | 92.7% | 85.4% | 0.975 | 2.5
Cc1ccc2cc(CCNS(=O)(=O)c3ccc(F)cc3)c(=O)[nH]c2c1 | -11.5 | -8.69 | -1.91 | 93% | 80.5% | 1.72 | 1.31
COc1ccc(OC)c2sc(NC(=O)C(C)C)nc12 | -15.2 | -18 | -1.14 | 105% | 92% | 1.31 | 9.63
O=C(c1cccs1)n1cc(C(=S)N2CCOCC2)c2ccccc21 | -4.95 | -0.915 | -0.89 | 94.2% | 88.1% | 1.71 | 4.07
CCOc1ccc(N(CC(=O)N2CCc3ccccc32)S(=O)(=O)c2c(C)noc2C)cc1 | -1.81 | 10.1 | -5.12 | 65.7% | 59.2% | 3.63 | 2.47
COc1ccc(NC(=O)c2ccc(CN3CCN(c4ccccc4)CC3)cc2)cc1 | -7.38 | -9.14 | -0.09 | 67.4% | 73.1% | 2.54 | 9.97
CC(C)=CC1C(C(=O)Nc2ccc(Br)cn2)C1(C)C (configuration not stated) | -14.6 | -19.1 | -0.01 | 60.7% | 63.2% | 3.15 | 4.66
Cc1cc(-n2nc(C)cc2C)nc(NS(=O)(=O)c2ccccc2)n1 | -11.4 | -20.8 | -2.09 | 94.8% | 94.3% | 2.98 | 4.2
COc1ccc(OC)c(S(=O)(=O)NCCc2cn3ccsc3n2)c1 | -6.71 | -11.5 | -2.28 | 105% | 103% | 3.81 | 3.59
CCCOc1ccc2ccccc2c1/C=N/n1c(C)nnc1-n1nc(C)cc1C | -5.19 | 1.04 | -4.98 | 18.6% (active) | 19.6% (active) | -0.29 | -2.3
CCOc1ccc(CCNC(=O)c2nnc(Cc3ccc(F)cc3)o2)cc1OCC | -5.33 | 7.65 | -2.55 | 103% | 95.2% | 1.5 | 5.06
CC(C)c1nc2cc3ccccc3cc2[nH]1 | -5.02 | -20.5 | -3.6 | 73.5% | 81.8% | 0.18 | 7.45
CN(C)c1nc(N)nc(N(c2ccccc2)c2ccccc2)n1 | -12.3 | -28.1 | -2.5 | 93.6% | 90.8% | -0.635 | 2.96
